miR-122 sensor – miR-122 inhibition in Huh7 cells; Huh7 miR-122 Renilla luciferase sensor, 48 h; neutral wells = 0, positive control = 100; activation (reporter increase), % at 12.5 µM; hit rate 0.3% among 340,000;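 active = mean replicate activation score at least 90 and every replicate individually at or above 90; inconclusive = only one of the two criteria met; inactive = neither criterion met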;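 also: higher luciferase means less miR-122 activity so hits act as miR-122 inhibitors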
CAL PDZ FP-1 – blocks peptide binding to human CAL PDZ domain | purified CAL PDZ, TMR-peptide fluorescence polarization, 1 h | inhibition, % at 20 µM | hit rate 0.02% among 330,000 | AID 504414;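 active = highest replicate inhibition of at least 40%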
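Material: tagged CAL PDZ protein CerCALP, purified; buffer or medium: sodium phosphate/NaCl buffer pH 7.4 with TCEP, IgG, Thesit; also added: fluorescent TMR peptide probe; schedule: 1 h incubation at room temperature before polarization reading; technique: fluorescence polarization from S- and P-plane intensities, G-factor corrected; control set: unlabelled peptide and DMSO controls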
SR-BI uptake up – enhances SR-BI lipid uptake from DiI-HDL | AID 504775 | CHO ldlA[mSR-BI] cells, DiI-HDL uptake fluorescence, 3 h; 100 = double the neutral-control signal | activation, % at 12.5 µM | hit rate 0.096% among 320,000;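 active = mean replicate activation of at least 60% and every replicate at or above 60%; inconclusive = mean or all-replicate condition met, but not both; inactive = mean below 60% and not all replicates reaching 60%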
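Material: SR-BI-overexpressing, LDLR-lacking CHO cells | Dosing: Single compound concentration, delivered by pin transfer | Probe or stimulus: Labelled HDL, 10 µg/mL | Signal: Bottom-read cell fluorescence after medium removal, ex 550/em 595 nm | Schedule: 3 h, 37 °C | Evaluation: HDL uptake via cellular fluorescence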
SR-BI DiI inh – mouse SR-BI HDL lipid transfer inhibition. Q61009. ldlA[mSR-BI] CHO cells, DiI-HDL uptake fluorescence, 3 h. inhibition, % at 12.5 µM. hit rate 0.96% among 320,000. AID 488896;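 active = mean replicate inhibition of at least 70% and a set share of replicates each scoring 70 or more; inconclusive = meets just one of the two criteria; inactive = fails both criteria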
Target sequence (Q61009 whole entry, looked up): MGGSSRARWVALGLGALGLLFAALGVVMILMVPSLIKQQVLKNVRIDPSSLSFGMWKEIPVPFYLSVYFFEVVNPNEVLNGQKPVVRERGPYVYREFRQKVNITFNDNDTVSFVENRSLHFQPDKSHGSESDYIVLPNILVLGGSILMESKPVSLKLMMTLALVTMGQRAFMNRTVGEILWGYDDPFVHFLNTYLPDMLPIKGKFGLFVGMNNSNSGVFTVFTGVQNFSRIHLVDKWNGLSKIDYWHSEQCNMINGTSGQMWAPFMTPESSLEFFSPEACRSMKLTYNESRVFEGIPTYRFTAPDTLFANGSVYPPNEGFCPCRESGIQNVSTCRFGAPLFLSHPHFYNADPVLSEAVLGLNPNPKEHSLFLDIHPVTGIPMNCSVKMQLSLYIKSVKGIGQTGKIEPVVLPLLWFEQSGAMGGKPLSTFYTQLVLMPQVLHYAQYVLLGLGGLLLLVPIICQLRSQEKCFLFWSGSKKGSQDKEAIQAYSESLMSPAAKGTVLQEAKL
ARNT-TACC3 inh – disrupts binding between human ARNT and TACC3; Q9Y6A5; AlphaScreen His-ARNT PAS-B/GST-TACC3 binding, luminescence; TACC3 fragment carries E629A point mutation; inhibition, % at 9.99 µM; hit rate 0.66% among 390,000;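 active = mean inhibition of replicates at least 50% and at least half of replicates each reaching 50%; inconclusive = half or more replicates reach 50% but mean below 50%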
CAL PDZ FP-2 – CAL PDZ (human) peptide binding inhibition; Q9HD26; purified CAL PDZ, TMR-peptide fluorescence polarization, 1 h; hit rate 0.92% among 300,000; inhibition, % at 24.9 µM;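 active = mean inhibition of at least 30% with at least half of replicates also reaching 30%; inconclusive = no clear call, values can overlap the other calls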
Numbers stand for hits; i = inactive; ? = inconclusive; nt = not tested or not shown; + = active, no number; ! = a repeat was not active; [ ] = remark or other dose. Rows were chosen to be rich in hits. Some 2.1% of all compounds tested hit in one or more screens of this group.

SMILES	miR-122 sensor	CAL PDZ FP-1	SR-BI uptake up	SR-BI DiI inh	ARNT-TACC3 inh	CAL PDZ FP-2
CCOc1cc(S(=O)(=O)NC2CC(C)(C)NC(C)(C)C2)ccc1Cl	i	i	i	i	i	i
CC(C)c1ccc(O)c(NC(=O)c2cncc(Br)c2)c1	i	i	i	i	i	i
Cc1ccc(NC(=S)N=Nc2c(O)n(C)c3ccc(S(=O)(=O)N4CCOCC4)cc23)cc1	i	i	i	i	i	i
CCc1c(C(=O)N/N=C/c2sccc2C)nnn1-c1nonc1N	i	i	i	77	i	i
C[C@@H]1CN([C@H](C)CO)C(=O)Cc2cc(NC(=O)Nc3cccc4ccccc34)ccc2O[C@@H]1CN(C)C(=O)NC1CCCCC1	121[16.7 µM]	nt	nt	nt	i	nt
Cc1cc(C)c(S(=O)(=O)NCC23C=CC(O2)C2C(=O)N(c4ccccc4)C(=O)C23)c(C)c1 (stereo not drawn)	i	i	i	i	i	43
CN=C1S/C(=C\c2ccc(O)c(OC)c2)C(=O)N1C	i	nt	nt	nt	nt	nt
Cc1nc2ccccc2c(=O)n1/N=C/c1ccc2ccccc2c1O	nt	i	i	90	i	i
CN(C)C(=O)C[C@H]1CC[C@H]2[C@@H](COC[C@H](O)CN2C(=O)C2CC2)O1	i	nt	nt	nt	i	nt
COC(=O)c1c(-c2ccc(N(C)C)cc2)sc2ccc(OC)cc12	i	i	i	79	i	i
C[C@@H]1CN([C@@H](C)CO)S(=O)(=O)c2ccc(C3=CCCC3)cc2O[C@@H]1CN(C)C	i	nt	nt	nt	i	nt
Cc1ccnc(NC(c2ccccc2)c2ccc3cccnc3c2O)c1 (stereo not drawn)	i	i	i	i	i	i
O=C(Cc1ccc(NC(=O)C2CCCN(C(=O)C3CCCCC3)C2)cc1)Nc1cccc(C(=O)N2CCCC2)c1 (stereo not drawn)	i	i	i	i	i	i
COc1ccc(/C=N/NC(=O)c2ccc(COc3ccccc3Cl)o2)cc1	i	i	i	i	nt	i
CC(=O)c1c(C)[nH]c(C(=O)CSc2nnc(-c3ccco3)n2Cc2ccccc2)c1C	i	i	i	80	nt	nt
C[C@H]1CN([C@@H](C)CO)C(=O)c2cc(-c3ccc(F)cc3)cnc2O[C@H]1CN(C)C(=O)c1ccccc1F	i	nt	nt	nt	i	nt
O=[N+]([O-])c1cc(-c2cnc3ccccc3n2)ccc1Oc1ccc(Cl)cc1	nt	i	i	i	i	+
CCc1nnc(NC(=O)c2ccc(OCc3c(C)noc3C)c(OC)c2)s1	i	i	i	84.2	i	i
Oc1cccc(Nc2nc(-c3ccccc3)nc3ccccc23)c1	i	i	i	72	i	i
O=C(CCN1CCN(C(c2ccccc2)c2ccccc2)CC1)N/N=C/c1ccc(O)cc1O	nt	i	i	i	45	i
Cc1cccc(-n2cnc3c(sc4nc(N5CCOCC5)c5c(c43)CCCC5)c2=O)c1	nt	i	i	i	i	60
CC(C)(C)N(C(=O)Cn1nnc(-c2ccc(F)cc2)n1)C(C(=O)NC1CCCC1)c1ccncc1 (stereo not drawn)	i	i	i	i	i	36.1
CCC(=O)NC(=S)Nc1cccc(NC(=O)CC)c1	i	i	i	i	i	i
N/C(=N\OC(=O)c1ccc2c(c1)OCO2)c1ccc(Cl)cc1	i	i	i	i	i	i
C[C@H](CO)N1C[C@H](C)[C@H](CN(C)C(=O)Nc2ccc3c(c2)OCO3)OCCCC[C@H](C)Oc2ccc(NS(=O)(=O)c3ccc(Cl)cc3)cc2C1=O	i	nt	nt	nt	i	nt
SMILES	miR-122 sensor	CAL PDZ FP-1	SR-BI uptake up	SR-BI DiI inh	ARNT-TACC3 inh	CAL PDZ FP-2
C=CCn1nc([N+](=O)[O-])nc1Sc1cccc2cccnc12	nt	i	i	i	74	i
O=C(C[C@H]1CC[C@H]2[C@@H](COC[C@@H](O)CN2S(=O)(=O)c2ccc(Cl)cc2)O1)NCc1ccc(Cl)c(Cl)c1	i	nt	nt	nt	i	nt
CC(=O)Nc1cccc(/C(C)=N/NC(N)=S)c1	i	i	i	82	i	i
CC(C)c1cc(C(=O)N2CCCC(N3CCN(c4ccc(F)cc4)CC3)C2)no1 (stereo not drawn)	i	i	i	i	i	57
CN1C(=O)c2cc(NC(=O)C3CCOCC3)ccc2OC[C@H]2O[C@@H](CC(=O)NCc3ccc4c(c3)OCO4)CC[C@@H]21	nt	nt	nt	nt	i	nt
CC1CCCC(NC(=O)CCNC(=O)c2ccc(Cl)cc2)C1C (stereo not drawn)	nt	i	i	i	i	i
Cc1ccc(C(=O)NCCSC2CCCCC2)cc1S(=O)(=O)Nc1ccccc1	100	i	i	i	i	i
COC(=O)[C@H]1[C@H](CO)[C@H]2Cn3c(ccc(-c4ccccc4)c3=O)[C@H]2N1CC1CCCCC1	i	nt	nt	nt	i	nt
Cc1cc(C(=O)Nc2nc(-c3ccccn3)cs2)ccc1[N+](=O)[O-]	nt	i	i	i	i	i
CCOC(=O)Nc1nc(-c2ccccc2)c(C(=O)c2ccc(Cl)cc2)s1	110	i	i	83	i	i
O=C(C[C@@H]1C=C[C@@H](NC(=O)c2ccc(F)cc2)[C@@H](CO)O1)NCCc1ccncc1	nt	nt	nt	nt	i	nt
CO[C@H]1CN(C)C(=O)c2cc(NC(=O)C3CCC3)ccc2OC[C@@H](C)N(C(=O)NC(C)C)C[C@H]1C	nt	nt	nt	nt	i	nt
Cc1ccc(-c2c(C(=O)N/N=C/c3cccs3)nnn2-c2nonc2N)cc1	i	i	i	i	i	i
Cc1cccc(C(=O)Nc2cc(NC(=O)c3cccs3)ccc2C)c1	nt	i	i	74	i	i
Cc1ccc(C)c(Nc2cc(C)nc3ncnn23)c1	i	i	192	i	i	nt
COc1ccccc1Nc1ccc2c(O)cc(S(=O)(=O)O)cc2c1	i	i	i	i	+	i
COc1cc(C(O)c2nc3ccccc3n2C(C)C)cc(OC)c1OC (stereo not drawn)	nt	i	i	i	50	i
Cc1ccc2ccc(C(Nc3cccc(C(F)(F)F)c3)c3cccnc3)c(O)c2n1 (stereo not drawn)	i	i	i	i	i	43
COC(=O)C[C@@H]1C[C@H]2c3cc(NC(=O)Nc4ccccc4)ccc3O[C@H]2[C@@H](CO)O1	i	nt	nt	nt	i	nt
COc1ccc(C)cc1S(=O)(=O)N(CC(=O)NC1CCCC1)c1ccc(F)cc1	i	i	i	i	46.4	i
N/C(=N\OS(=O)(=O)c1ccccc1)c1ccccn1	nt	i	i	i	65	i
COCCNC(=O)C(=O)NCCN1CCOCC1	i	i	i	i	i	i
Cn1nc(C(=O)Nc2nc(-c3ccccn3)cs2)c2ccccc2c1=O	i	i	i	?	nt	85
CC(Sc1nc(-c2ccccc2)cc(C(F)(F)F)n1)C(=O)N1CCOCC1 (stereo not drawn)	i	nt	i	92.8	nt	i
C[C@@H]1CN([C@H](C)CO)C(=O)c2cc(C#CCN(C)C)cnc2O[C@@H]1CN(C)C(=O)Nc1cccc(F)c1	i	nt	nt	nt	i	nt
CC(C)c1nc(CNC(=O)CC2C(=O)NCCN2Cc2ccc(F)cc2Cl)cs1 (stereo not drawn)	i	i	i	i	nt	nt
